Measured values published in publication PMC4028361 (Immunity, 2014).
Where two headings read alike, the source gives them in different places.

Key:
[1] = target: BTN3A1 B30.2 charge reversal mutant (H378D, K393D, R412E, R418E, R469E) (Homo sapiens, UniProt O00481, H408D/K423D/R442E/R448E/R499E); test: Isothermal titration calorimetry, B30.2 charge reversal mutant; assay type: binding; conditions: ITC; 25μM protein in cell, 500μM pAg in syringe
[2] = target: G115 Vγ9Vδ2 TCR / BTN3A1 extracellular domain (Homo sapiens, UniProt O00481); assay type: binding; conditions: SPR; 1mM cHDMAPP co-injected
Chain of G115 Vγ9Vδ2 TCR / BTN3A1 extracellular domain (O00481 30-254): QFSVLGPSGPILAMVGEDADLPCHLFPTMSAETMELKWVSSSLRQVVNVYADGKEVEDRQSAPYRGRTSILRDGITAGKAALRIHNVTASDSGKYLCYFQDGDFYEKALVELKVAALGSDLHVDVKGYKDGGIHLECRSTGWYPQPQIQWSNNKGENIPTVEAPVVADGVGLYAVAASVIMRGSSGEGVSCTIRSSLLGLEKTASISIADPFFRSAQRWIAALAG
Procedure, shortened: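 G115 Vγ9Vδ2 TCR was C-terminally biotinylated and multimerized at a 60:1 ratio onto streptavidin-conjugated AmDex polymers. Serial dilutions from 1 ug/ml to 0.03125 ug/ml were injected over immobilized […] BTN3A1, with murine T22 protein also immobilized.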

[3] = target: extracellular domain of BTN3A1 (Homo sapiens, UniProt O00481); test: Isothermal titration calorimetry, pAg binding to BTN3A1 extracellular domain; conditions: ITC at multiple temperatures (25°C, 15°C); 100μM protein, 2mM cHDMAPP
Chain of extracellular domain of BTN3A1 (O00481 30-254 limits assumed): as the sequence (O00481 30-254) above

[4] = test system: human Vγ9Vδ2 T cells; assay type: cell-based
Procedure, shortened: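 Target HEK cells had endogenous BTN3A silenced by shRNA and were transiently re-transfected with BTN3A isoforms or position-351 mutants. Cells were pretreated 2 h at 37°C with anti-CD277 agonist mAb 20.1 or zoledronate, washed extensively, then cocultured 4 h at 37°C with polyclonal Vγ9Vδ2 T cells in complete RPMI with 10 μM monensin and labelled anti-CD107a. Cells were then stained for Vδ2 TCR and read by flow cytometry.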

Chain of BTN3A1 B30.2 charge reversal mutant (H378D, K393D, R412E, R418E, R469E) (O00481 322-513 H408D/K423D/R442E/R448E/R499E): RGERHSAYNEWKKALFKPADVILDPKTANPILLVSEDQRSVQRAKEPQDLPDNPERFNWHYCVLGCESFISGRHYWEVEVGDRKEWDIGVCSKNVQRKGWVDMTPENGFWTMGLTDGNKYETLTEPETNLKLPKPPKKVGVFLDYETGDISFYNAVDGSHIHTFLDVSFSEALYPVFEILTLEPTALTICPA

Row | Compound | binding to B30.2 charge reversal mutant [1] | effect of co-injection on G115 AmDex TCR interaction with immobilized BTN3A1 [2] | binding to the complete extracellular domain of BTN3A1 [3] | Vγ9Vδ2 T cell stimulation (CD107a) ([4]; BTN3A-silenced cells re-expressing BTN3A1_H351R) | Vγ9Vδ2 T cell stimulation (CD107a) ([4]; BTN3A-silenced cells re-expressing BTN3A3_R351H)
1 | C/C(=C\CCP(=O)(O)OP(=O)(O)O)CO [cHDMAPP, hydroxy-methyl-butyl-pyrophosphonate] | no detectable binding | did not alter observed interactions | unable to detect binding |  | 
2 | O=P(O)(O)C(O)(Cn1ccnc1)P(=O)(O)O [zoledronate, Zoledronic acid monohydrate] |  |  |  | unable to mediate NBP induced stimulation | able to mediate NBP induced stimulation
